Assay results published in article PMC3206604 (Journal of natural products, 2011).

Legend:
[1] = system: HT-29 human colon cancer cells; assay: Mitochondrial transmembrane potential; format: cell-based; conditions: HT-29 cells; for MTP ED50: reduction of mitochondrial transmembrane potential (ΔΨm)
Summary of the method: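 ΔΨm detected with a JC-1 mitochondrial membrane potential kit, following a previously established protocol. A positive control was run alongside the test compounds. Values were reported as ED50.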

human 20S proteasome [2] = target: human 20S proteasome (Homo sapiens, UniProt P28074); assay: Proteasome inhibition assay; format: biochemical; conditions: for proteasome ED50 / IC50: Table 3, results expressed as ED50; for IC50: read-out: proteasome ED50
human 20S proteasome [3] = assay: Proteasome inhibition assay; format: biochemical; conditions: Table 3, results expressed as ED50
[4] = system: human colon cancer cells (HT-29); assay: Cytotoxicity assay; format: cell-based; conditions: HT-29 cells, standard protocol

proteasome ED50 (human 20S proteasome [2]) [µM]	Compound	MTP ED50 [1] [µM]	also measured
	O=C1C[C@@H](c2ccccc2)Oc2c(Cc3ccccc3O)c(O)c(Cc3ccccc3O)c(O)c21 [compound 7, dichamanetin]	3.6	inhibitory effect in proteasome assay (human 20S proteasome [2]; human 20S proteasome bioassay): did not show any inhibitory effect; proteasome ED50 (human 20S proteasome [3]): >20 µM
>20	5,7-dihydroxy-6-(2‴-hydroxy-5‴-(2′‴-hydroxy-5′‴-(2″‴-hydroxy-5″‴-(2‴‴-hydroxybenzyl)benzyl)benzyl) benzyl)-8-(2″-hydroxybenzyl)-flavanone [compound 3]	2.5	
>20	O=C1C[C@@H](c2ccccc2)Oc2c(Cc3cc(Cc4ccccc4O)ccc3O)c(O)c(Cc3cc(Cc4cc(Cc5ccccc5O)ccc4O)ccc3O)c(O)c21 [compound 4, (2S)-5,7-dihydroxy-6-(2‴-hydroxy-5‴-(2″‴-hydroxy-5″‴-(2‴‴-hydroxybenzyl)benzyl)benzyl)-8-(2″-hydroxy-5′‴-(2′‴-hydroxybenzyl)benzyl)-flavanone]	3.9	
>20	O=C1C[C@@H](c2ccccc2)Oc2c(Cc3cc(Cc4cc(Cc5ccccc5O)ccc4O)ccc3O)c(O)c(Cc3ccccc3O)c(O)c21 [compound 1, (2S)-5,7-dihydroxy-8-(2″-hydroxy-5″-(2′‴-hydroxy-5′‴-(2″‴-hydroxybenzyl)benzyl)benzyl)-6-(2‴-hydroxybenzyl)-flavanone]	3.7	
>20	7-methoxychamanetin [compound 6]	13.6	
	O=C1C[C@@H](c2ccccc2)Oc2cc(O)cc(O)c21 [compound 10, pinocembrin]	>20	MTP ED50 (text, printed in μg/mL) ([1]; called inactive): > 20 µg/mL; IC50 (human 20S proteasome [2]): 2.87 ± 0.26 µM
3.45 ± 0.18	7-methoxydichamanetin [compound 8]	1.6	
>20	O=C1C[C@@H](c2ccccc2)Oc2c(Cc3ccccc3O)c(O)c(Cc3cc(Cc4cc(Cc5ccccc5O)ccc4O)ccc3O)c(O)c21 [compound 2, (2S)-5,7-dihydroxy-6-(2‴-hydroxy-5‴-(2′‴-hydroxy-5′‴-(2″‴-hydroxybenzyl)benzyl)benzyl)-8-(2″-hydroxybenzyl)-flavanone]	6.8	
	CC(=O)O[C@H]1C(=O)[C@@]2(C)[C@H]([C@H](OC(=O)c3ccccc3)[C@]3(O)C[C@H](OC(=O)[C@H](O)[C@@H](NC(=O)c4ccccc4)c4ccccc4)C(C)=C1C3(C)C)[C@]1(OC(C)=O)CO[C@@H]1C[C@@H]2O [Paclitaxel]		cytotoxicity ED50 [4]: 0.006 µM
	O=C1C[C@@H](c2ccccc2)Oc2cc(O)c(Cc3ccccc3O)c(O)c21 [compound 5, isochamanetin]	7.7	IC50 (human 20S proteasome [2]): > 20 µM
>20	5″-(2′‴-hydroxybenzyl)uvarinol [compound 9]	2.3	

Compound	proteasome ED50 (human 20S proteasome [2]) [µM]	MTP ED50 [1] [µM]	also measured
pipercallosine [compound 11]	>20	4.6	
